Laboratory results from ChEMBL document CHEMBL4616681, “Discovery of 3-Pyridyl Isoindolin-1-one Derivatives as Potent, Selective, and Orally Active Aldosterone Synthase (CYP11B2) Inhibitors” (J Med Chem, 2020).

How the values were obtained:
Cynomolgus monkey [1] = experiment: In vivo inhibition of CYP11B1 in cynomolgus monkey assessed as reduction in ACTH-induced 11-deoxycortisol at 0.01 to 10 mg/kg, po preincubated for 1 hr followed by ACTH challenge and measured after 60 mins by LC/MS-MS analysis; type: ADME, organism-based, Macaca fascicularis
Summary of the method: (§1)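 Cynomolgus monkeys preselected as Synacthen responders (at least 2-fold rise in aldosterone, cortisol and corticosterone). Two animals per group. Oral vehicle or compound at 0.01–10 mg/kg in hydroxyethylcellulose/polysorbate 80/paraben suspension (2 mL/kg) at T=0, then 14.5 µg/kg Synacthen i.m. at 1 hr. EDTA blood drawn from -5 min to 24 h. Plasma steroids measured by LC/MS-MS; data shown 60 min after challenge.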

Cynomolgus monkey [2] = experiment: In vivo inhibition of CYP11B1 in cynomolgus monkey assessed as reduction in ACTH-induced cortisol at 10 mg/kg, po preincubated for 1 hr followed by ACTH challenge and measured after 60 mins by LC/MS-MS analysis; type: ADME, organism-based, Macaca fascicularis; summary of the method: as §1
[3] = Permeability of the compound measured at 18 hrs by PAMPA; type: ADME; conditions: read-out: permeability
Summary of the method: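 PAMPA sandwich format. Donor: compound diluted to 150 μM (DMSO <2%) in 0.05 M MOPSO pH 6.5 with 0.5% glycocholic acid. Acceptor: 0.05 M MOPSO pH 6.5. Membrane of 10% egg lecithin with 0.5% cholesterol in dodecane. Donor measured at start; acceptor and donor measured at ~18 hr.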

[4] = Plasma clearance in Wister-Han rat at 1 mg/kg, iv administered as single dose by LC/MS-MS analysis; type: ADME, organism-based; conditions: Wistar-Han
Summary of the method: (§2)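 Male Wistar-Han rats, single dose. IV 1 mg/kg, compound at 0.5 mg/mL in NMP:saline 30/70 (v/v). Oral 3 mg/kg, 0.25 mg/mL in 2% Klucel with 0.1% Polysorbate 80. Three rats per time point. Heparinized blood taken at eight (iv) or seven (po) time points, plasma stored at -20 °C. Plasma levels by LC/MS-MS. Non-compartmental analysis.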

[5] = Oral bioavailability in Wister-Han rat at 3 mg/kg administered as single dose by LC/MS-MS analysis; type: ADME, organism-based; conditions: Wistar-Han, in vivo; summary of the method: as §2
[6] = Protein binding in cynomolgus monkey plasma assessed as unbound fraction at 1 uM by micro-equilibrium dialysis based LC-MS/MS analysis; type: ADME, cell-free, Macaca fascicularis
Summary of the method: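 Equilibrium dialysis of pooled rat or cynomolgus plasma against Soerensen buffer pH 7.4, 12–14 kDa cut-off membrane. Compounds tested in cassettes of 2–5 at 1 μM initial total concentration, with diazepam as control. Dialysis 5 hr at 37 °C under 5% CO₂. Unbound percentage by LC/MS-MS.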

[7] = Plasma clearance in iv dosed cynomolgus monkey; type: ADME, organism-based, Macaca fascicularis
[8] = Free plasma concentration in cynomolgus monkey at 0.01 mg/kg; type: ADME, organism-based, Macaca fascicularis; conditions: in vivo
Summary of the method: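 Cynomolgus monkeys, 2 per group, given single oral doses of 0.01, 0.1, 1 or 10 mg/kg as a suspension in hydroxyethylcellulose/polysorbate 80/parabens vehicle, 2 mL/kg. Synacthen 14.5 µg/kg given i.m. at 1 hr. Plasma compound levels by LC/MS-MS. Average free exposure calculated from AUC0-7hr and corrected for plasma protein binding.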

[9] = target: T1, Cytochrome P450 11B2, mitochondrial (Homo sapiens, UniProt P19099); experiment: Inhibition of CYP11B2 in H295R cell assessed as reduction in aldosterone by LC/MS-MS method
T1 sequence (P19099 whole entry): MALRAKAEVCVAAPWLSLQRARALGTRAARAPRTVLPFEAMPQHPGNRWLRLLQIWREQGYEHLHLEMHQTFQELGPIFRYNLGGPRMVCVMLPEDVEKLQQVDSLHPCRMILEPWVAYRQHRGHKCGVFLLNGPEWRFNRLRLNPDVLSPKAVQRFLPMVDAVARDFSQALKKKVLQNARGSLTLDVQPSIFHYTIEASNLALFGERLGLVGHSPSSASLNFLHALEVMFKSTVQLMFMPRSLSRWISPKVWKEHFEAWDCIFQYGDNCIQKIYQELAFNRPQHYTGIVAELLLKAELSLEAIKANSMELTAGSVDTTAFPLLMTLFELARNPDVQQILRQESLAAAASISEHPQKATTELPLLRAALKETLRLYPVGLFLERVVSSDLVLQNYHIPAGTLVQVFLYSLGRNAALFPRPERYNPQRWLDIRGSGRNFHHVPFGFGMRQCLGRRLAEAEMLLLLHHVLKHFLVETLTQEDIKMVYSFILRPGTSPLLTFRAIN

CCS(=O)(=O)N1CC(Oc2cncc(N3C(=O)c4ccc(Cl)cc4C3(C)C)c2)C1
Activity (Cynomolgus monkey [1]): Non-Toxic
Activity (Cynomolgus monkey [2]): Toxic
Papp at 18 h [3]: 4.17 ×10⁻⁶ cm/s
clearance [4]: 3.8 mL/min/kg
bioavailability [5]: 45%
fraction unbound at 1 µM [6]: 0.138
clearance [7]: 4.6 mL/min/kg
Cp(f) [8]: 0.075 ng/mL
IC50 [9]: < 1 nM
